# Compounds with a hit are over-represented: about 3.9% of the library has one in this group of screens.
# APP 5'UTR act: activators of APP 5'UTR luciferase reporter, primary screen, SH-SY5Y cells; SH-SY5Y APP 5'UTR luciferase reporter, luminescence; zero percent = DMSO vehicle wells; activation, % at 2 µM; hit rate 1% among 190,000; AID 1276, 2008;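 active means activation above a set limit, based on mean plus 3 SD of controls, cut at about 140% in these data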
# NF-kB neuron act: activators of NF-kB expression in neurons, primary screen, cell-based, HTS. AID 1239, 2008. human neuronal cells, NF-kB reporter expression; stronger effect = higher value. fold change at 12.5 µM. hit rate 1.6% among 190,000; in the data active means fold change above about 3.3
# Pf gamet viab: late stage P. falciparum gametocyte viability inhibitors, primary screen, ATP luminescence, HTS | P. falciparum stage V gametocytes, 24 h | inhibition, % at 10.9 µM | hit rate 0.065% among 150,000 | AID 743093, 2013;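 active means inhibition above the mean plus 3 SD of compounds within the control limits, set per campaign, cut at about 38% in these data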;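 further: 0% = DMSO wells and 100% = medium only without gametocytes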
# STAT1 activator: STAT1 signaling activators, primary screen, cell-based, HTS, luciferase reporter | NIH 3T3 STAT1-luciferase reporter, IFN-gamma, luminescence; 100% = IFN-gamma alone, no compound | AID 932, 2007 | hit rate 2.6% among 200,000 | activation (% of control), % at 5.5 µM;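 active means activation above the screen-wide mean activation plus 3 SD, cut at about 130% in these data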;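 further: raw ratio to IFN-gamma control signal so 100% means no change and 0% no light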
# STAT3 activator: IL-6 driven STAT3 reporter potentiators, primary screen, U3A cells, luciferase, luminescence, MLSCN library; IL-6 STAT3-luciferase reporter; 100% = signal with IL-6 EC80 alone; activation (% of control), % at 5.6 µM; hit rate 0.91% among 190,000;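 active means activation above the screen-wide mean of compound activation plus 3 SD, cut at about 130% in these data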;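 further: 0% = background luminescence of wells with medium and substrate only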
#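 Material: STAT1-lacking human U3A cells, STAT3 luciferase reporter | Benchmarks: IL-6-only wells as 100% reference | Probe or stimulus: IL-6 (33 ng/mL) | Timing: Compound 1 h, then IL-6 6 h at 37 °C | Detection: Luminescence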
# STAT1 blocker: STAT1 signaling inhibitors, primary screen, cell-based, HTS, luciferase reporter | NIH 3T3 STAT1-luciferase reporter, IFN-gamma, luminescence | inhibition, % at 5.5 µM | hit rate 0.35% among 200,000 | AID 920, 2007;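 active means inhibition above a set limit, the mean inhibition across all tested compounds plus 3 SD, cut at about 34% in these data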;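 further: 0% = IFN-gamma with DMSO and 100% = IFN-gamma with 300 µM nifuroxazide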
# STAT1 act conf: STAT1 signaling activators, confirmation, cell-based, HTS, luciferase reporter; hit rate 97% among 1,200; NIH 3T3 STAT1-luciferase reporter, IFN-gamma potentiation, luminescence; 100% = IFN-gamma EC80 alone, no compound; shares compounds with STAT1 activator; activation (% of control), % at 5.7 µM;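 active means activation above a set limit carried over from the earlier primary STAT1 screen, cut at about 140% in these data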;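 further: simple ratio to median IFN-gamma plus DMSO wells so 0% means no light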
# NFkB act: NF-kB reporter activators, TNF-alpha stimulated, counter-screen for STAT1 activator project, cell-based, HEK293T, luciferase luminescence; 100% = TNF-alpha with vehicle only; shares compounds with STAT1 activator; hit rate 43% among 1,200; activation (% of control), % at 5.7 µM; AID 1306, 2008;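 active means activation above the mean of solvent-only control wells plus 3 SD, set per campaign, cut at about 130% in these data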;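 further: TNF-alpha given at a submaximal dose yielding about 80% of full reporter signal; values are well signal over median control so 100% means no change and 0% no light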
# STAT3 act 2: STAT3 reporter activation by STAT1 hits, confirmation, counter-screen for STAT1 activator project, U3A cells, luciferase, luminescence; shares compounds with STAT1 activator; AID 1316, 2008; IL-6; cells lack STAT1; 100 = IL-6 alone, no compound effect; activation (% of control), % at 5.7 µM; hit rate 46% among 1,200;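 active means activation above the solvent-only control well mean plus 3 SD, set per plate batch, cut at about 110% in these data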;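 further: 0% = no luminescence and 100% = median IL-6 plus DMSO wells; higher means more STAT3 reporter activation so hits are non-selective activators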
# Starred values were filed as active, the others as inactive; nt = not tested or not shown.
SMILES,APP 5'UTR act,NF-kB neuron act,Pf gamet viab,STAT1 activator,STAT3 activator,STAT1 blocker,STAT1 act conf,NFkB act,STAT3 act 2
N#C/C(=N\Nc1ccc(Cl)cc1)C(=N)N1CCCCCC1,236.4*,1.34,5.3,157.5*,74.7,-62.6,304.8*,134.6*,116.5*
COc1ccc(/C(N)=N/OC(=O)c2cccs2)cc1OC,65.9,1.94,10.9,159.0*,104.6,-66.4,140.1*,118.3,104.3
Cc1nn(C(=O)N(C)C)c(C)c1CN1C(=O)c2ccccc2C1=O,nt,nt,-1.0,nt,nt,nt,nt,nt,nt
CCOc1ccc(-n2c(=O)c3sccc3n(CC(=O)Nc3cccc(OC)c3)c2=O)cc1,-3.8,1.53,-2.5,107.4,107.4,-8.6,nt,nt,nt
Cc1ccn2c(c1)nc(=S)n2C(=O)c1ccco1,161.4*,8.52*,nt,216.8*,102.4,-128.7,193.1*,151.8*,122.0*
COc1ccc(-n2c(C)cc(C(=O)Cn3nnc4ccccc4c3=O)c2C)cc1,18.4,1.32,nt,155.2*,106.5,-61.7,176.4*,105.7,99.5
COc1ccc(CCCC(=O)N/N=C/c2ccccc2OC)cc1,-3.6,1.01,12.8,96.9,105.6,1.6,nt,nt,nt
Nc1ccc(Cl)c(S(=O)(=O)Nc2ccc(Cl)cc2)c1,nt,nt,5.5,nt,nt,nt,nt,nt,nt
N/C(=N\OC(=O)c1ccccc1Cl)c1ccncc1,94.1,nt,33.5,162.3*,92.1,-67.2,154.9*,115.8,99.0
O=C(COC(=O)c1ccco1)NCc1ccc(F)cc1,6.6,1.24,-17.0,104.1,97.5,-4.7,nt,nt,nt
CCn1nnnc1SCC(=O)NC1Cc2ccccc2C1,nt,nt,-24.5,nt,nt,nt,nt,nt,nt
O=c1oc(Nc2cccc(Cl)c2)nc2ccccc12,71.1,2.43,nt,157.1*,102.7,-64.7,176.7*,117.9,157.5*
COc1ccccc1-c1c(C)nn2c(-c3ccccc3)cc(C)nc12,nt,nt,-1.1,nt,nt,nt,nt,nt,nt
COc1cc(C=O)ccc1OCc1ccccc1Br,23.9,1.67,nt,116.0,96.4,-14.4,nt,nt,nt
N/C(=N\OC(=O)c1ccc2c(c1)OCO2)c1cccc(Br)c1,79.5,1.49,6.7,162.1*,104.7,-70.8,178.5*,129.4,110.8*
O=C(c1ccccc1)N1CCN(c2ccc([N+](=O)[O-])c(NCC3CCCO3)c2)CC1 (stereo not given),7.1,1.16,12.2,94.0,95.4,4.1,nt,nt,nt
CC(C)c1ccc(OCC(=O)N(Cc2ccccc2)c2ccccn2)cc1,-0.8,0.57,16.7,95.7,110.0,4.8,nt,nt,nt
NC(=O)c1ccccc1NC(=O)/C=C/c1c(Cl)cccc1Cl,106.9,2.41,-16.1,125.8,99.5,-28.6,nt,nt,nt
COc1cc(NC(=O)C(C)C)ccc1NC(=O)c1cc2ccccc2o1,nt,nt,19.1,nt,nt,nt,nt,nt,nt
COc1ccc(OCCCC(=O)Nc2ncn[nH]2)cc1,5.7,1.01,nt,96.7,98.3,1.5,nt,nt,nt
Cc1cc(C(=O)Nc2ccccc2)oc1C,97.8,3.45*,nt,154.7*,90.8,-60.0,169.8*,135.8*,109.7
COc1ccccc1NC(=O)c1ccc(-c2ccc(Br)cc2)o1,19.4,1.65,-8.3,101.9,102.9,-2.1,nt,nt,nt
COc1ccc(-n2ncc3c(NCc4ccco4)ncnc32)cc1,95.4,3.22,-10.3,162.2*,93.5,-67.9,185.2*,138.0*,114.5*
COCC(=O)Nc1c(C(=O)Nc2ccc3c(c2)OCCO3)oc2ccccc12,195.4*,2.36,-2.7,176.1*,102.2,-87.5,176.4*,139.8*,104.0
COC(C#CCCN(C)C)(c1ccccc1)c1ccccc1,-16.2,1.26,-0.1,96.1,109.4,4.4,nt,nt,nt
SMILES,APP 5'UTR act,NF-kB neuron act,Pf gamet viab,STAT1 activator,STAT3 activator,STAT1 blocker,STAT1 act conf,NFkB act,STAT3 act 2
CCOC(=O)CC(=O)Nc1nc2ccccc2s1,0.0,1.27,16.0,113.8,103.5,-15.1,nt,nt,nt
CC(=O)Nc1ccc(S(=O)(=O)N2CCN(c3ccc([N+](=O)[O-])cc3)CC2)cc1,nt,nt,0.4,nt,nt,nt,nt,nt,nt
N#Cc1c(/N=C/N2CCOCC2)sc2c1CCCCC2,122.6,4.88*,nt,154.6*,112.5,-60.0,194.2*,131.4,125.5*
Cn1c(C(=O)Nc2ccc3c(c2)OCCO3)cc2sccc21,152.4*,9.14*,nt,186.4*,76.5,-94.3,271.9*,132.2,102.9
Cc1cc(C)nc(SCc2csc(-c3ccccc3)n2)n1,146.5*,4.45*,22.1,168.6*,83.5,-76.0,187.3*,125.4,98.7
CCOCC(=O)Nc1c(C(=O)Nc2ccc3c(c2)OCCO3)oc2ccccc12,129.2,1.35,-10.2,155.4*,100.3,-59.9,159.8*,141.5*,102.6
CC(C(=O)NCCc1ccc(F)cc1)N1CCN(Cc2ccccc2)CC1 (stereo not given),-1.3,1.19,nt,102.6,109.9,-5.0,nt,nt,nt
Cc1ccc2nc(-c3ccc(NC(=O)CN(c4ccccc4C)S(C)(=O)=O)cc3)sc2c1,195.3*,3.85*,-20.4,152.8*,109.5,-59.1,218.2*,130.0,108.7
Cc1cc(C(=O)Nc2ccc3c(c2)OCO3)cs1,177.5*,4.49*,nt,156.8*,110.8,-50.2,168.0*,122.0,118.8*
CN(C)c1ccc(/C=N/N=C/c2ccccc2O)cc1,165.3*,3.6*,nt,156.2*,79.9,-62.8,208.2*,87.2,75.2
O=[N+]([O-])C(=C1Nc2ccccc2N1)/C(Cl)=C(/Cl)Br,-12.1,1.06,8.7,93.0,106.7,7.8,nt,nt,nt
CC(C)(C)C(=O)Nc1cc(NC(=O)C(C)(C)C)cc(C(=O)Nc2c[nH]c(=O)[nH]c2=O)c1,nt,nt,-5.4,nt,nt,nt,nt,nt,nt
O=C1c2ccccc2C(=O)N1CCc1c[nH]c2ccccc12,100.7,4.63*,-11.6,158.3*,97.9,-65.3,177.4*,128.6,98.5
CCOC(=O)c1cc(-c2ccccc2)n(CC2CC(c3ccc(OC)cc3)=NO2)n1 (stereo not given),nt,nt,8.5,nt,nt,nt,nt,nt,nt
Cc1cc(=O)n2nc(-c3ccccc3)sc2c1C#N,3.5,1.93,nt,107.4,89.5,-7.3,nt,nt,nt
Cc1ccc(/C=N/c2sc3c(c2C#N)CCC3)o1,-1.3,0.97,8.3,166.7*,88.0,-73.0,188.1*,135.3*,105.1
